Test results: ChEMBL document CHEMBL1131054, “Synthesis and structure-activity relationships of 2-pyrazinylcarboxamidobenzoates and beta-ionylideneacetamidobenzoates with retinoidal activity” (1998)

Experiments:
Assay type in all cases: functional
[1] = test system: HL-60; test: Percent differentiation of human promyelocytic leukemia (HL60) cells at 10e -6M concentration in culture medium
Summary of the method: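 HL60 cells in RPMI-1640 with 10% FBS, 2 mM L-glutamine and gentamycin were exposed for 4 days to compound at 10⁻⁶ M final, diluted from a DMSO stock, at 1×10^5 cells/mL. Differentiation was scored by NBT reduction: 30 min at 37 °C with 0.2% NBT plus 200 ng/mL PMA. At least 200 cells were counted by light microscopy, blue cells scored as differentiated.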

[2] = test system: P19; test: Percent aggregation of mouse embryonal carcinoma (P19) cells 10e-6 M concentration in culture medium
Summary of the method: (§1)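 P19 mouse embryonal carcinoma cells grown in α-MEM with 7.5% calf serum, 2.5% fetal calf serum and gentamycin at 37 °C, 5% CO2. Cells trypsinized, replated at 2×10^5 cells/mL, dosed from DMSO stock at 10⁻⁶ M final, redosed with fresh medium after 2 days, diluted 3 days later and counted 2 days after that. Read-out is percent of aggregates with neural outgrowth. Run in triplicate.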

[3] = test system: P19; test: percent aggregation of mouse embryonal carcinoma (P19) cells 10e -6M concentration in culture medium; summary of the method: as §1

| Compound | Differentiation [1] | Aggregates [2] | Aggregation [3] |
| --- | --- | --- | --- |
| CC1(C)CCC(C)(C)c2nc(C(=O)Nc3cccc(C(=O)O)c3)cnc21 | 2% | 1% |  |
| CC1(C)CC(C)(C)c2nc(C(=O)Nc3ccc(C(=O)O)c(Cl)c3)cnc21 | 67% | 60% |  |
| CC1(C)CC(C)(C)c2nc(C(=O)Nc3cccc(C(=O)O)c3)cnc21 | 0% | 0% |  |
| COc1cc(C(=O)O)ccc1NC(=O)c1cnc2c(n1)C(C)(C)CC2(C)C | 6% | 0% |  |
| CC1(C)CC(C)(C)c2nc(C(=O)Nc3ccc(C(=O)O)cc3)cnc21 | 46% | 67% |  |
| COc1cc(C(=O)O)ccc1NC(=O)/C=C(C)/C=C/C1=C(C)CCCC1(C)C | 9% | 2% |  |
| COC(=O)c1ccc(NC(=O)c2cnc3c(n2)C(C)(C)CC3(C)C)cc1Cl | 69% | 50% |  |
| CC1=C(/C=C/C(C)=C/C(=O)N(C)c2ccc(C(=O)O)cc2)C(C)(C)CCC1 | 4% | 1% |  |
| CC1=C(/C=C/C(C)=C/C(=O)Nc2ccc(C(=O)O)cc2)C(C)(C)CCC1 | 79% | 68% |  |
| COC(=O)c1ccc(N(C)C(=O)c2cnc3c(n2)C(C)(C)CC3(C)C)cc1 | 7% | 0% |  |
| CN(C(=O)c1cnc2c(n1)C(C)(C)CCC2(C)C)c1ccc(C(=O)O)cc1 | 15% | 0% |  |
| COC(=O)c1ccc(Cl)c(NC(=O)c2cnc3c(n2)C(C)(C)CCC3(C)C)c1 | 7% | 0% |  |
| COC(=O)c1ccc(NC(=O)c2cnc3c(n2)C(C)(C)CCC3(C)C)cc1Cl | 47% | 74% |  |
| COC(=O)c1cccc(NC(=O)c2cnc3c(n2)C(C)(C)CC3(C)C)c1 | 0% | 2% |  |
| COC(=O)c1ccc(Cl)c(NC(=O)c2cnc3c(n2)C(C)(C)CC3(C)C)c1 | 4% | 0% |  |
| COC(=O)c1cc(NC(=O)c2cnc3c(n2)C(C)(C)CC3(C)C)cc(C(=O)OC)c1 | 4% | 1% |  |
| COC(=O)c1ccc(OC)c(NC(=O)c2cnc3c(n2)C(C)(C)CCC3(C)C)c1 | 0% | 0% |  |
| COC(=O)c1cccc(NC(=O)c2cnc3c(n2)C(C)(C)CCC3(C)C)c1 | 6% | 0% |  |
| CC1(C)CCC(C)(C)c2nc(C(=O)Oc3ccc(C(=O)O)cc3)cnc21 | 47% |  | 0% |
| COc1ccc(C(=O)O)cc1NC(=O)c1cnc2c(n1)C(C)(C)CC2(C)C | 3% | 0% |  |
| COC(=O)c1ccc(NC(=O)c2cnc3c(n2)C(C)(C)CCC3(C)C)cc1 | 76% | 75% |  |
| COC(=O)c1ccc(NC(=O)c2cnc3c(n2)C(C)(C)CC3(C)C)cc1 | 43% | 52% |  |
| CC1(C)CC(C)(C)c2nc(C(=O)Nc3cc(C(=O)O)cc(C(=O)O)c3)cnc21 | 2% | 2% |  |
| COc1cc(C(=O)O)ccc1NC(=O)c1cnc2c(n1)C(C)(C)CCC2(C)C | 30% | 0% |  |
| COC(=O)c1cc(NC(=O)c2cnc3c(n2)C(C)(C)CCC3(C)C)cc(C(=O)OC)c1 | 2% | 0% |  |
| COC(=O)c1ccc(NC(=O)c2cnc3c(n2)C(C)(C)CC3(C)C)c(OC)c1 | 13% | 0% |  |
| COC(=O)c1ccc(OC)c(NC(=O)c2cnc3c(n2)C(C)(C)CC3(C)C)c1 | 1% | 0% |  |
| CC1(C)CCC(C)(C)c2nc(C(=O)Nc3ccc(C(=O)O)cc3)cnc21 | 73% | 70% |  |
| CC1(C)CC(C)(C)c2nc(C(=O)Nc3cc(C(=O)O)ccc3Cl)cnc21 | 20% | 2% |  |
| CC1=C(/C=C/C(C)=C/C=C/C(C)=C/C(=O)O)C(C)(C)CCC1 [TRETINOIN] | 91% |  | 86% |
